From ChEMBL document CHEMBL1126796, “2-(Alkylamino)nicotinic acid and analogs. Potent angiotensin II antagonists” (J Med Chem, 1993)
Active and inactive are the calls of the source. The rule behind the calls is not given here.

How the values were obtained:
Rattus norvegicus [1] = assay: % decrease in blood pressure after 4 hours at a dose of 1 mg/kg in male rats by using Furosemide-treated spontaneous hypertensive model; IA means inactive; format: functional, organism-based; set-up: dose 1 mg/kg
Summary of the method: (§1)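 Male SHR, 20-24 weeks old, pretreated with furosemide 10 mg/kg sc at 22 and 4 h before the experiment; compound dosed orally. Arterial pressure was recorded from an indwelling femoral artery catheter with on-line blood pressure and heart rate analysis. Read-out is % fall in blood pressure at 4 h and at 24 h, ±SEM, with number of rats.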

Rattus norvegicus [2] = assay: % decrease in blood pressure after 4 hours at a dose of 0.3 mg/kg in male rats by using Renal artery hypertensive model; format: functional
Summary of the method: (§2)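 Male Sprague-Dawley rats (300-350 g) were made hypertensive by renal artery ligation and used on day 6 or 7 after ligation. Arterial pressure was measured from an indwelling femoral artery catheter, with blood pressure and heart rate recorded on line. Read-out is % decrease in blood pressure at 4 h, ±SEM, with number of rats.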

Rattus norvegicus [3] = assay: % decrease in blood pressure after 4 hours at a dose of 10 mg/kg in male rats by using Renal artery hypertensive model; format: functional; summary of the method: as §2
Rattus norvegicus [4] = assay: % decrease in blood pressure after 4 hours at a dose of 1 mg/kg in male rats by using Furosemide-treated spontaneous hypertensive model; format: functional; summary of the method: as §1
Rattus norvegicus [5] = assay: % decrease in blood pressure after 24 hours at a dose of 1 mg/kg in male rats by using Furosemide-treated spontaneous hypertensive model; format: functional; summary of the method: as §1
Rattus norvegicus [6] = assay: % decrease in blood pressure after 4 hours at a dose of 0.3 mg/kg in male rats by using Renal artery hypertensive model; IA means inactive; format: functional, organism-based; set-up: dose 0.3 mg/kg; summary of the method: as §2
Rattus norvegicus [7] = assay: % decrease in blood pressure after 4 hours at a dose of 3 mg/kg administered iv in male rats by using Renal artery hypertensive model; IA means inactive; format: functional, organism-based; set-up: dose 3 mg/kg; summary of the method: as §2
[8] = target: T1, Type-1 angiotensin II receptor A (Rattus norvegicus, UniProt P25095); assay: Binding affinity against angiotensin II receptor from rat liver
T1 sequence (P25095 whole entry): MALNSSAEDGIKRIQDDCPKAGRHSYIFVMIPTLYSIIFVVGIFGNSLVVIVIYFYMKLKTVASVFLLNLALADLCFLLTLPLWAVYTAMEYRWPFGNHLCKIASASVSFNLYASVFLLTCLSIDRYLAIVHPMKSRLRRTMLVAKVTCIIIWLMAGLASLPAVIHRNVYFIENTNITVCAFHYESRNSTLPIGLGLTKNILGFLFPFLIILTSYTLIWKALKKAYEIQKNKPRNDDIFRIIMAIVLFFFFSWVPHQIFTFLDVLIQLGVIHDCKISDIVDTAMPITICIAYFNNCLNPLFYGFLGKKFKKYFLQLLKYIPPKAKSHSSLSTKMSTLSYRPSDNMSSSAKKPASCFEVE
Summary of the method: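 Rat liver membranes were incubated with [125I]-saralasin to measure angiotensin II type 1 receptor binding. Nonspecific binding was defined with 1 µM angiotensin.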

Rattus norvegicus [9] = assay: % decrease in blood pressure after 4 hours in male rats at a dose of 3 mg/kg administered iv by using Renal artery hypertensive model; IA means inactive; format: functional, organism-based; set-up: dose 3 mg/kg; summary of the method: as §2
Rattus norvegicus [10] = assay: % decrease in blood pressure after 4 hours in male rats at a dose of 10 mg/kg by using Renal artery hypertensive model; format: functional; summary of the method: as §2
Rattus norvegicus [11] = assay: % decrease in blood pressure after 4 hours at a dose of 30 mg/kg in male rats by using Renal artery hypertensive model; format: functional; summary of the method: as §2
Rattus norvegicus [12] = assay: % decrease in blood pressure after 4 hours in male rats at a dose of 0.3 mg/kg by using Renal artery hypertensive model; format: functional; summary of the method: as §2
[13] = Volume of distribution of central compartment (= dose+ plasma concentration at time zero) after intravenous dose of 3.87 mg/kg; format: ADME, organism-based; set-up: dose 3.87 mg/kg, route intravenous; details: read-out: VI
Summary of the method: (§3)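 Jugular-vein slow iv bolus (normal saline, 1 mL/kg) in male Sprague-Dawley-derived rats. Plasma was sampled via the tail vein at 0.1–24 h and measured by reverse-phase HPLC after liquid-liquid extraction. Central volume was taken as dose divided by plasma concentration at time zero. Terminal-phase volume was derived from clearance and the plasma elimination rate constant.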

Rattus norvegicus [14] = assay: % decrease in blood pressure after 4 hours in male rats at a dose of 0.1 mg/kg by using Renal artery hypertensive model; format: functional; summary of the method: as §2
[15] = Plasma clearance after intravenous dose of 3.87 mg/kg; format: ADME, organism-based; set-up: dose 3.87 mg/kg, route intravenous; details: read-out: Clp
Summary of the method: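 Male Sprague-Dawley-derived rats received a slow iv bolus into the jugular vein of the compound in normal saline (1 mL/kg). Tail-vein heparinized blood was drawn from 0.1 to 24 h and assayed by reverse-phase HPLC after liquid-liquid extraction. Total plasma clearance was calculated as dose divided by AUC and reported as mean (SEM).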

[16] = Area under curve after oral dose of 3.87 mg/kg; format: ADME, organism-based; set-up: dose 3.87 mg/kg, route oral; details: in vivo
Summary of the method: (§4)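 Male Sprague-Dawley-derived rats were dosed with compound in normal saline (1 mL/kg), by gavage or as a slow IV bolus into the jugular vein. Heparinized tail-vein blood was taken at 0.25-24 h, extracted liquid-liquid and assayed by reverse-phase HPLC. Cmax is the observed peak concentration and AUC is mean (SEM). F compares oral with IV AUC, corrected for dose and assuming dose proportionality.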

Rattus norvegicus [17] = assay: % decrease in blood pressure after 4 hours in male rats at a dose of 0.03 mg/kg by using Renal artery hypertensive model; format: functional; summary of the method: as §2
[18] = Cmax value after oral dose of 3.87 mg/kg; format: ADME, organism-based; set-up: dose 3.87 mg/kg, route oral; details: in vivo; summary of the method: as §4
Rattus norvegicus [19] = assay: % decrease in blood pressure after 4 hours at a dose of 3 mg/kg in male rats by using Renal artery hypertensive model; format: functional; summary of the method: as §2
[20] = Half-life period of compound after intravenous dose of 3.87 mg/kg; format: ADME, organism-based; set-up: dose 3.87 mg/kg, route intravenous; details: in vivo
Summary of the method: (§5)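 Male Sprague-Dawley-derived rats. Compound was given in normal saline at 1 mL/kg, either as a slow iv bolus into the jugular vein or orally by gavage. Plasma underwent liquid-liquid extraction and reverse-phase HPLC. Terminal elimination half-life and time of observed peak concentration were taken from the profiles.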

[21] = Apparent bioavailability after oral dose of 3.87 mg/kg; format: ADME, organism-based; details: eutheria, in vivo; summary of the method: as §4
[22] = Half-life period after oral dose of 3.87 mg/kg; format: ADME, organism-based; set-up: dose 3.87 mg/kg, route oral; details: in vivo; summary of the method: as §5
[23] = Tmax value after oral dose of 3.87 mg/kg; format: ADME, organism-based; set-up: dose 3.87 mg/kg, route oral; details: in vivo; summary of the method: as §5
[24] = Volume of distribution of the terminal phase (= CLp+ plasma elimination rate constant) after intravenous dose of 3.87 mg/kg; format: ADME, organism-based; set-up: dose 3.87 mg/kg, route intravenous; details: read-out: Vbeta; summary of the method: as §3
Rattus norvegicus [25] = assay: % decrease in blood pressure after 24 hours at a dose of 10 mg/kg in male rats by using Furosemide-treated spontaneous hypertensive model; format: functional; summary of the method: as §1
Rattus norvegicus [26] = assay: % decrease in blood pressure after 4 hours at a dose of 10 mg/kg in male rats by using Furosemide-treated spontaneous hypertensive model; format: functional; summary of the method: as §1
Rattus norvegicus [27] = assay: % decrease in blood pressure after 4 hours in male rats at a dose of 3 mg/kg by using Renal artery hypertensive model; IA means inactive; format: functional, organism-based; set-up: dose 3 mg/kg; summary of the method: as §2
Rattus norvegicus [28] = assay: % decrease in blood pressure after 4 hours at a dose of 0.3 mg/kg in male rats by using Furosemide-treated spontaneous hypertensive model; format: functional; summary of the method: as §1
Rattus norvegicus [29] = assay: % decrease in blood pressure after 4 hours at a dose of 0.1 mg/kg in male rats by using Furosemide-treated spontaneous hypertensive model; format: functional; summary of the method: as §1
Rattus norvegicus [30] = assay: % decrease in blood pressure after 24 hours at a dose of 0.1 mg/kg in male rats by using Furosemide-treated spontaneous hypertensive model; format: functional; summary of the method: as §1
Rattus norvegicus [31] = assay: % decrease in blood pressure after 24 hours at a dose of 0.3 mg/kg in male rats by using Furosemide-treated spontaneous hypertensive model; format: functional; summary of the method: as §1

For `CCCN(Cc1ccc(-c2ccccc2-c2nn[nH]n2)cc1)c1ncccc1C(=O)OC`, the “Decrease in blood pressure” value (Rattus norvegicus [1]) was “inactive”.
With `CCCN(Cc1ccc(-c2ccccc2-c2nn[nH]n2)cc1)c1ncccc1NS(=O)(=O)C(F)(F)F` the “Decrease in blood pressure” value (Rattus norvegicus [2]) was 6%.
In the case of `CCCCc1nc(Cl)c(C(=O)O)n1Cc1ccc(-c2ccccc2-c2nn[nH]n2)cc1` [CARBOXYLIC ACID METABOLITE], the “Decrease in blood pressure” value (Rattus norvegicus [3]) is reported as 40%.
For `CCCN(Cc1ccc(-c2ccccc2-c2nn[nH]n2)cc1)c1ncccc1C=O`, the “Decrease in blood pressure” value (Rattus norvegicus [2]) was 15%.
In the case of `C=CCN(Cc1ccc(-c2ccccc2-c2nn[nH]n2)cc1)c1ncccc1C(=O)O`, the “Decrease in blood pressure” value (Rattus norvegicus [4]) is reported as 13% and the “Decrease in blood pressure” value (Rattus norvegicus [5]) is reported as 31%.
With `CCCN(Cc1ccc(-c2ccccc2-c2nn[nH]n2)cc1)c1ncccc1CO` the “Decrease in blood pressure” value (Rattus norvegicus [6]) was “inactive”.
For `CCc1ncc(C(=O)O)c(NCc2ccc(-c3ccccc3-c3nn[nH]n3)cc2)n1.Cl`, the “Decrease in blood pressure” value (Rattus norvegicus [7]) was “inactive”, the Ki [8] was 68.1 nM and the “Decrease in blood pressure” value (Rattus norvegicus [9]) was “inactive”.
For `CCCN(Cc1ccc(-c2ccccc2-c2nn[nH]n2)cc1)c1nccc(C)c1C(=O)O`, the “Decrease in blood pressure” value (Rattus norvegicus [4]) was 10% and the “Decrease in blood pressure” value (Rattus norvegicus [5]) was 15%.
With `CCCCN(Cc1ccc(-c2ccccc2-c2nn[nH]n2)cc1)c1nccnc1C(=O)O` the “Decrease in blood pressure” value (Rattus norvegicus [4]) was 7% and the “Decrease in blood pressure” value (Rattus norvegicus [5]) was 21%.
For `CCCN(Cc1ccc(-c2ccccc2-c2nn[nH]n2)cc1)c1nc(C)cnc1C(=O)O`, the “Decrease in blood pressure” value (Rattus norvegicus [4]) was 2% and the “Decrease in blood pressure” value (Rattus norvegicus [5]) was 18%.
With `CCCN(Cc1ccc(-c2ccccc2-c2nn[nH]n2)cc1)c1nnccc1C(=O)O` the “Decrease in blood pressure” value (Rattus norvegicus [4]) was 3% and the “Decrease in blood pressure” value (Rattus norvegicus [5]) was 18%.
For `CCCN(Cc1ccc(-c2ccccc2-c2nn[nH]n2)cc1)c1nc(C)ncc1C(=O)O`, the “Decrease in blood pressure” value (Rattus norvegicus [10]) was 15%, the “Decrease in blood pressure” value (Rattus norvegicus [11]) was 18% and the Ki [8] was 2.78 nM.
With `CCOC(=O)c1cnc(CC)nc1NCc1ccc(-c2ccccc2-c2nn[nH]n2)cc1` the “Decrease in blood pressure” value (Rattus norvegicus [10]) was 14%, the “Decrease in blood pressure” value (Rattus norvegicus [11]) was 32% and the Ki [8] was 20.6 nM.
In the case of `CCCN(Cc1ccc(-c2ccccc2-c2nn[nH]n2)cc1)c1ncc(F)cc1C(=O)O`, the “Decrease in blood pressure” value (Rattus norvegicus [4]) is reported as 6% and the “Decrease in blood pressure” value (Rattus norvegicus [5]) is reported as 22%.
In the case of `CCc1nc2c(C)cc(C)nc2n1Cc1ccc(-c2ccccc2-c2nnn[nH]2)cc1` [L-158809], the “Decrease in blood pressure” value (Rattus norvegicus [12]) is reported as 25%, the Vd [13] is reported as 0.41 L/kg and the “Decrease in blood pressure” value (Rattus norvegicus [14]) is reported as 15%. For the same compound, the clearance [15] was 1.47 mL/min, the “Decrease in blood pressure” value (Rattus norvegicus [4]) was 32% and the AUC [16] was 11.14 µg/h/mL. For the same compound, the “Decrease in blood pressure” value (Rattus norvegicus [17]) was 8%, the Cmax [18] was 1590 ng/mL and the Ki [8] was 0.45 nM. The “Decrease in blood pressure” value (Rattus norvegicus [19]) was 32%, the half-life [20] was 4.5 h and the bioavailability [21] was 66.7%. The half-life [22] was 3.9 h, the Tmax [23] was 2 h and the Vd [24] was 1.78 L/kg. The “Decrease in blood pressure” value (Rattus norvegicus [5]) was 30%.
For `CCCN(Cc1ccc(-c2ccccc2-c2nn[nH]n2)cc1)c1nc(F)ccc1C(=O)O`, the “Decrease in blood pressure” value (Rattus norvegicus [4]) was 15% and the “Decrease in blood pressure” value (Rattus norvegicus [5]) was 36%.
For `CCCCc1nc(Cl)c(CO)n1Cc1ccc(-c2ccccc2-c2nnn[nH]2)cc1` [LOSARTAN], the “Decrease in blood pressure” value (Rattus norvegicus [25]) was 34%, the “Decrease in blood pressure” value (Rattus norvegicus [26]) was 21% and the “Decrease in blood pressure” value (Rattus norvegicus [27]) was “inactive”. The “Decrease in blood pressure” value (Rattus norvegicus [3]) was 27%.
With `CCCCN(Cc1ccc(-c2ccccc2-c2nn[nH]n2)cc1)c1ncccc1C(=O)O` the “Decrease in blood pressure” value (Rattus norvegicus [14]) was 16%, the “Decrease in blood pressure” value (Rattus norvegicus [2]) was 45% and the “Decrease in blood pressure” value (Rattus norvegicus [28]) was 14%. For the same compound, the “Decrease in blood pressure” value (Rattus norvegicus [29]) was 5%, the “Decrease in blood pressure” value (Rattus norvegicus [30]) was 22% and the “Decrease in blood pressure” value (Rattus norvegicus [31]) was 40%.
For `CCCCN(Cc1ccc(-c2ccccc2-c2nn[nH]n2)cc1)c1nc(C)ncc1C(=O)O.Cl`, the “Decrease in blood pressure” value (Rattus norvegicus [11]) was 11% and the Ki [8] was 15.3 nM.
